The record followed here is ChEMBL document CHEMBL2069168, “Synthesis and biological evaluation of truncated α-galactosylceramide derivatives focusing on cytokine induction profile” (2012).

The source made the active and inactive calls. The calls are words filed in the database; no cut-off is given here.

For experiment [1], the system named is Splenocyte. The experiment in a line: Immunostimulatory activity in C57BL/6 mouse splenocytes assessed as IL-4 release at 100 ng/ml after 72 hrs by ELISA relative to OCH. Format: functional. In short, it runs like this: (§1)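 Splenocytes from female C57BL/6 mice (6–8 weeks) in RPMI1640 with 10% FBS, 5×10^-5 M 2-mercaptoethanol, 1 mM pyruvate, 25 mM HEPES; 5×10^5 cells/well stimulated with glycolipid at 100 ng/ml, 72 h, 37 °C. Supernatant IL-4 and IFN-γ by ELISA; values expressed relative to OCH reference included in every run, mean of at least three experiments.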

Experiment [2] concerns Splenocyte. Nature of the experiment: Immunostimulatory activity in C57BL/6 mouse splenocytes assessed as IFN-gamma release at 100 ng/ml after 72 hrs by ELISA relative to OCH. It counts as functional. A digest of the protocol: as §1
Background: An ELISA detects its analyte on a solid surface through an enzyme-linked reagent.

The species named for experiment [3] is Mus musculus. The experiment in a line: Immunostimulatory activity in C57BL/6 mouse splenocytes at 100 ng/ml after 72 hr assessed as IFN-gamma secretion.
For experiment [4], the species on record is Mus musculus. Nature of the experiment: Immunostimulatory activity in C57BL/6 mouse splenocytes at 100 ng/ml after 72 hrs assessed as IL-4 secretion.
The test system of a further experiment is Dendritic cell. The experiment in a line: Immunostimulatory activity in C57BL/6 mouse dendritic cells assessed as IL-12 secretion at 100 ng/ml by ELISA relative to OCH. Format: functional, cell-based.
For experiment [5], the species on record is Mus musculus. Nature of the experiment: Immunostimulatory activity in C57BL/6 mouse natural killer cells assessed as IFN-gamma secretion at 100 ng/ml by ELISA relative to OCH. Format: functional.
The test system of experiment [6] is Mus musculus. The experiment in a line: Immunosuppressive activity iv in C57BL/6 mouse assessed as inhibition of OCH-induced IFN-gamma secretion at 0.1 ug/mouse, iv administered 15 mins before OCH challenge. It counts as functional, organism-based. In short, it runs like this: (§2)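 Female C57BL/6 mice (9 weeks); glycolipids dissolved in 0.5% DMSO in saline. Test compound given iv via tail vein at 0.1 µg/mouse 15 min before iv OCH (0.1 µg/mouse). Sera taken 3, 6, 9 h after second injection; serum IL-4 and IFN-γ by ELISA. Mean ± SD, N = 4–5; Student's t-test versus vehicle.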

Experiment [7] concerns Mus musculus. The experiment in a line: Immunosuppressive activity iv in C57BL/6 mouse assessed as inhibition of OCH-induced IL-4 secretion at 0.1 ug/mouse, iv administered 15 mins before OCH challenge. Format: functional, organism-based. A digest of the protocol: as §2

On to `CCCCCCCCCCCCCCCCCCCCCCC(=O)N[C@@H](CO[C@H]1O[C@H](CO)[C@H](O)[C@H](O)[C@H]1O)[C@H](O)[C@H](O)CCCCCC`, for which the Activity in the experiment with Splenocyte [1] is listed as 97%; in the experiment on Splenocyte [2] it was 113%.

Take `CCCCCCCCCCCCCCCCCCCCCCCC(=O)N[C@@H](CO[C@H]1O[C@H](CO)[C@H](O)[C@H](O)[C@H]1O)[C@H](O)[C@H](O)CCCC`: the Activity amounted to 115% in the experiment on Splenocyte [1] and 112% with Splenocyte [2].

On to `CCCCCCCCCCCCCCCCCCCCCCCCCCCC(=O)N[C@@H](CO[C@H]1O[C@H](CO)[C@H](O)[C@H](O)[C@H]1O)[C@H](O)[C@H](O)CCCCC`, for which the values for the Activity in the experiment with Splenocyte [1] and in the experiment with Splenocyte [2] were 178% and 761%, respectively.

With `CCCCCCCCCCCCCCCCCCCCCC(=O)N[C@@H](CO[C@H]1O[C@H](CO)[C@H](O)[C@H](O)[C@H]1O)[C@H](O)[C@H](O)CCCCC`, the Activity is listed as 51% with Splenocyte [1] and 46% with Splenocyte [2].

With `CCCCCCCCCCCCCCCCCCCCCCCC(=O)N[C@@H](CO[C@H]1O[C@H](CO)[C@H](O)[C@H](O)[C@H]1O)[C@H](O)[C@H](O)COCCCCCCCCCCCC`, the Activity in the experiment filed under Mus musculus [3] worked out at 227%; in the experiment filed under Mus musculus [4], 78%.

In the case of `CCCCCCCCCCCCCCCCCCCCCCCCCC(=O)N[C@@H](CC[C@H]1O[C@H](CO)[C@H](O)[C@H](O)[C@H]1O)[C@H](O)[C@H](O)CCCCCCCCCCCCCC`, the outcome in the experiment on Dendritic cell and in the experiment listed under Mus musculus [5] was Active.

`CCCCCCCCCCCCCCCCCCCCCCCC(=O)N[C@@H](CO[C@H]1O[C@H](CO)[C@H](O)[C@H](O)[C@H]1O)[C@H](O)[C@H](O)Cc1ccccc1`: the Activity in the experiment listed under Mus musculus [3] is reported as 284%; in the experiment listed under Mus musculus [4], 211%.

In the case of `CCCCCCCCCCCCCCCCCCCCCCCC(=O)N[C@@H](CO[C@H]1O[C@H](CO)[C@H](O)[C@H](O)[C@H]1O)[C@H](O)[C@H](O)COc1ccccc1`, the Activity is reported as 80% in the experiment filed under Mus musculus [3] and 99% in the experiment listed under Mus musculus [4].

As to `CCCCCCCCCCCCCCCCCCCCCCCC(=O)N[C@@H](CC[C@H]1O[C@H](CO)[C@H](O)[C@H](O)[C@H]1O)[C@H](O)[C@H](O)CCCCC`, the inhibition entry with Mus musculus [6] and in the experiment on Mus musculus [7] was “inactive” each time. The Activity is on record as 0% in the experiment filed under Mus musculus [3] and 1% in the experiment listed under Mus musculus [4].

`CCCCCCCCCCCCCCCCCCCCCCCCC(=O)N[C@@H](CO[C@H]1O[C@H](CO)[C@H](O)[C@H](O)[C@H]1O)[C@H](O)[C@H](O)CCCCC`: the Activity in the experiment with Splenocyte [1] is listed as 154%; in the experiment on Splenocyte [2] it was 103%.

As for `CCCCCCCCCCCCCCCCCCCCCCCC(=O)N[C@@H](CO[C@H]1O[C@H](CO)[C@H](O)[C@H](O)[C@H]1O)[C@H](O)[C@H](O)CCCCC`, the Activity in the experiment with Splenocyte [1], in the experiment listed under Mus musculus [3], in the experiment on Splenocyte [2] and in the experiment listed under Mus musculus [4] was 100% in each case.

For `CCCCCCCCCCCCCCCCCCCCCCCCCC(=O)N[C@@H](CO[C@H]1O[C@H](CO)[C@H](O)[C@H](O)[C@H]1O)[C@H](O)[C@H](O)CCCCCCCCCCCCCC` [RGI-7000], the Activity is recorded as 128% with Splenocyte [1] and 569% in the experiment on Splenocyte [2].

`CCCCCCCCCCCCCCCCCCCCCCCC(=O)N[C@@H](CO[C@H]1O[C@H](CO)[C@H](O)[C@H](O)[C@H]1O)[C@H](O)[C@H](O)CCc1ccccc1`: the Activity is 35% in the experiment listed under Mus musculus [3] and 57% in the experiment filed under Mus musculus [4].

As to `CCCCCCCCCCCCCCCCCCCCCCCCCC(=O)N[C@@H](CO[C@H]1O[C@H](CO)[C@H](O)[C@H](O)[C@H]1O)[C@H](O)[C@H](O)CCCCC`, the Activity in the experiment with Splenocyte [1] turned out to be 129%; with Splenocyte [2], 504%.

In the case of `CCCCCCCCCCCCCCCCCCCCCCCC(=O)N[C@@H](CO[C@H]1O[C@H](CO)[C@H](O)[C@H](O)[C@H]1O)[C@H](O)[C@H](O)CC1CCCC1`, the Activity is 74% in the experiment filed under Mus musculus [3] and 98% in the experiment listed under Mus musculus [4].

For the compound `CCCCCCCCCCCCCCCCCCCCCCCC(=O)N[C@@H](CO[C@H]1O[C@H](CO)[C@H](O)[C@H](O)[C@H]1O)[C@H](O)[C@H](O)Cc1ccc(C)cc1`, the Activity in the experiment filed under Mus musculus [3] was found to be 76%; in the experiment listed under Mus musculus [4], 78%.

For the compound `CCCCCCCCCCCCCCCCCCCC(=O)N[C@@H](CO[C@H]1O[C@H](CO)[C@H](O)[C@H](O)[C@H]1O)[C@H](O)[C@H](O)CCCCC`, the figures for the Activity with Splenocyte [1] and in the experiment on Splenocyte [2] were 6% and 9%, respectively.

Take `CCCCCCCCCCCCCCCCCCCCCCCC(=O)N[C@@H](CO[C@H]1O[C@H](CO)[C@H](O)[C@H](O)[C@H]1O)[C@H](O)[C@H](O)COC`: the results for the Activity in the experiment listed under Mus musculus [3] and in the experiment filed under Mus musculus [4] were 64% and 86%, respectively.

`CCCCCCCCCCCCCCCCCCCCCCC(=O)N[C@@H](CO[C@H]1O[C@H](CO)[C@H](O)[C@H](O)[C@H]1O)[C@H](O)[C@H](O)CCCCC`: the Activity with Splenocyte [1] is 103%; in the experiment with Splenocyte [2] it was 93%.

With `CCCCCCCCCCCCCCCCCCCCCCC(=O)N[C@@H](CO[C@H]1O[C@H](CO)[C@H](O)[C@H](O)[C@H]1O)[C@H](O)[C@H](O)CCCC`, the values for the Activity with Splenocyte [1] and in the experiment on Splenocyte [2] were 97% and 148%, respectively.

As to `CCCCCCCCCCCCCCCCCCCCCCCC(=O)N[C@@H](CO[C@H]1O[C@H](CO)[C@H](O)[C@H](O)[C@H]1O)[C@H](O)[C@H](O)CCC`, the Activity worked out at 105% in the experiment on Splenocyte [1] and 96% with Splenocyte [2].

Take `CCCCCCCCCCCCCCCCCCCCCCCC(=O)N[C@@H](CO[C@H]1O[C@H](CO)[C@H](O)[C@H](O)[C@H]1O)[C@H](O)[C@H](O)COCCC`: the figures for the Activity in the experiment listed under Mus musculus [3] and in the experiment filed under Mus musculus [4] were 161% and 103%, respectively.
